# Results published in PubChem BioAssay AID588702 (Broad Institute, 2011).
# Activity calls are given as the source filed them.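 The calls were made as follows: active = marked loss of luminescence, read as toxicity to breast epithelial cells carrying a control GFP hairpin; inactive = the rest.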
# Tested on: not listed separately
# Assay: HMLE_shGFP viability loss – cell-based, CellTiter-Glo luminescence, dry powder samples, counter-screen for breast cancer stem cell project, dose response (AID 588702)
# Details: HMLE_shGFP viability, CellTiter-Glo luminescence, 72 h
# Summary of the method: (§1)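 Material: HMLE mammary epithelial cells expressing shGFP, toxicity counterscreen line / Quantity: 1000 HMLE_shGFP cells per well / Dosing: compound delivered to wells by pin transfer / Incubation: 24 h cell attachment before dosing, then 72 h compound exposure / Benchmarks: DMSO-only wells as negative control / Measured by: CellTiter-Glo luminescence / Buffer or medium: serum-free screening medium for cell seeding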
row,SMILES,outcome
1,O=C(COc1ccc(Cl)cc1Cl)N/N=C/c1cnc[nH]1,inactive
2,O=C(COc1c(Cl)cc(Cl)cc1Cl)N/N=C/c1ccc[nH]1,inactive

# Tested on: HMLE_shGFP viability, CellTiter-Glo luminescence, 72 h
# Assay: as above
# Details: not given
# Summary of the method: as §1
row,SMILES,AC50
1,CC(C)(C)c1ccc2c(c1)OC(C(=O)N/N=C/c1ccc[nH]1)CO2 (configuration not stated),21.1 µM
2,O=C(COc1cc(Cl)ccc1Cl)N/N=C/c1ccc[nH]1,11.4 µM
3,O=C(N/N=C/c1ccc[nH]1)c1cc2ccccc2o1,378 µM
4,O=C(COc1ccc(Cl)cc1Cl)N/N=C/c1ccc[nH]1,51.4 µM
5,Cc1cc(Cl)ccc1OCC(=O)N/N=C/c1ccc[nH]1,29.9 µM
